In ChEMBL document CHEMBL1151737, “Development and preclinical studies of broad-spectrum anti-HIV agent (3'R,4'R)-3-cyanomethyl-4-methyl-3',4'-di-O-(S)-camphanoyl-(+)-cis-khellactone (3-cyanomethyl-4-methyl-DCK)” (J Med Chem, 2008):

Key:
H9 = assay: Cytotoxicity against human H9 cells; format: cell-based
[1] = system: Human immunodeficiency virus 1; assay: Antiviral activity against HIV1 3B infected in human H9 lymphocytes; format: functional, organism-based; settings: Human immunodeficiency virus 1, 3B
[2] = Therapeutic index, ratio of IC50 for human H9 cells to EC50 for HIV1 3B; format: cell-based; settings: read-out: Ratio IC50/EC50
MT2 = assay: Cytotoxicity against human MT2 cells after 4 days by XTT assay; format: cell-based; settings: mt2, 96 h
Method in brief: (§1)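 Cells (5 × 10⁵/mL) incubated with graded compound at 37 °C for 4 days, then XTT (1 mg/mL) with 0.02 µM PMS added. A450 read after 4 h; CC50 by CalcuSyn. Triplicate.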

[3] = system: Human immunodeficiency virus 1; assay: Antiviral activity against HIV1 3B with X4 tropism infected human MT2 cells assessed as inhibition of p24 antigen production after 4 days by ELISA; format: functional, organism-based; settings: Human immunodeficiency virus 1, 3B, MT2, 96 h
Method in brief: (§2)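 MT-2 cells (1 × 10⁴) infected with HIV-1 (100 TCID50) in RPMI 1640 + 10% FBS with graded compound concentrations overnight; supernatant then replaced with compound-free medium. Day 4 post-infection supernatant lysed with 5% Triton X-100; p24 quantified by sandwich ELISA (HIVIG capture, anti-p24 mAb, TMB, A450) against recombinant p24 standard. Triplicate; EC50 from % inhibition of p24.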

[4] = Selectivity index, ratio of CC50 for human MT2 cells to EC50 for HIV1 3B; format: toxicity, cell-based; settings: read-out: Ratio CC50/EC50
MT4 = assay: Cytotoxicity against human MT4 cells after 4 days by XTT assay; format: cell-based; settings: mt4, 96 h; method in brief: as §1
[5] = system: Human immunodeficiency virus 1; assay: Antiviral activity against HIV Lai with X4 tropism infected human MT4 cells assessed as inhibition of p24 antigen production after 4 days by ELISA; format: functional, organism-based; settings: Human immunodeficiency virus 1, M:B_Lai, MT4, 96 h
Method in brief: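 1 × 10⁴ MT-4 cells infected with HIV-1 Lai (100 TCID50) in RPMI 1640/10% FBS with graded compound overnight. Medium then replaced with compound-free medium. Supernatant lysed with Triton X-100 on day 4 and p24 measured by sandwich ELISA (A450) against recombinant p24 standard. Triplicate; EC50 by CalcuSyn.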

[6] = Selectivity index, ratio of CC50 for human MT4 cells to EC50 for HIV1 Lai; format: toxicity, cell-based
Method in brief: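 Ratio of XTT CC50 (4-day MT-4 exposure) to p24-ELISA EC50 against HIV-1 Lai in MT-4 cells.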

[7] = system: Human immunodeficiency virus 1; assay: Antiviral activity against multidrug-resistant HIV1 with reverse transcriptase 41L, 67N, 210W, 215Y, 184V, 103N mutation infected in human MT2 cells assessed as inhibition of p24 antigen production after 4 days by ELISA; format: functional, organism-based; settings: Human immunodeficiency virus 1, MT2, 96 h; method in brief: as §2
[8] = system: Human immunodeficiency virus 1; assay: Antiviral activity against multidrug-resistant HIV1 with reverse transcriptase 41L, 74V, 184V, 210W, 215Y, ins SS, 98G mutation infected in human MT2 cells assessed as inhibition of p24 antigen production after 4 days by ELISA; format: functional, organism-based; settings: Human immunodeficiency virus 1, MT2, 96 h; method in brief: as §2
[9] = system: Human immunodeficiency virus 1; assay: Antiviral activity against multidrug-resistant HIV1 with reverse transcriptase clone 7324-1 infected human MT2 cells assessed as inhibition of p24 antigen production after 4 days by ELISA; format: functional, organism-based; settings: Human immunodeficiency virus 1, MT2, 96 h; method in brief: as §2
[10] = system: Human immunodeficiency virus 1; assay: Antiviral activity against wild type HIV1 3B in human MT2 cells assessed as inhibition of p24 antigen production after 4 days by ELISA; format: functional, organism-based; settings: Human immunodeficiency virus 1, 3B, MT2, 96 h
[11] = system: Human immunodeficiency virus 1; assay: Antiviral activity against HIV1 BAL 93MW959 isolate of subtype C with R5 tropism in human PBMC cells assessed as inhibition of p24 antigen production after 4 days by ELISA; format: functional, organism-based; settings: Human immunodeficiency virus 1, BAL, 96 h
[12] = system: Human immunodeficiency virus 1; assay: Antiviral activity against HIV1 92UG001 isolate of subtype D with X4R5 tropism in human PBMC cells assessed as inhibition of p24 antigen production after 4 days by ELISA; format: functional, organism-based; settings: Human immunodeficiency virus 1, PBMC, 96 h
[13] = system: Human immunodeficiency virus 1; assay: Antiviral activity against HIV1 93BR020 isolate of subtype F with X4R5 tropism in human PBMC cells assessed as inhibition of p24 antigen production after 4 days by ELISA; format: functional, organism-based; settings: Human immunodeficiency virus 1, PBMC, 96 h
[14] = system: Human immunodeficiency virus 1; assay: Antiviral activity against HIV1 BAL RU570 isolate of subtype G with R5 tropism in human PBMC cells assessed as inhibition of p24 antigen production after 4 days by ELISA; format: functional, organism-based; settings: Human immunodeficiency virus 1, BAL, 96 h
[15] = system: Human immunodeficiency virus 1; assay: Antiviral activity against HIV1 BAL BCF02 isolate of group O with R5 tropism in human PBMC cells assessed as inhibition of p24 antigen production after 4 days by ELISA; format: functional, organism-based; settings: Human immunodeficiency virus 1, BAL, 96 h
PBMC = assay: Cytotoxicity against human PBMC after 4 days by XTT assay; format: cell-based; settings: 96 h
[16] = Clearance in Sprague-Dawley rat at 2 mg/kg, iv; format: ADME, organism-based; set-up: dose 2 mg/kg, route intravenous; settings: in vivo
Method in brief: (§3)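 Male Sprague-Dawley rats (180–200 g), n = 3, given 2 mg/kg i.v. or 20 mg/kg i.g. in 10% PEG400. Blood taken at 0–720 min, plasma stored at −20 °C. Plasma extracted by acetonitrile protein precipitation and analysed by LC-MS/MS against 5–5000 ng/mL standards. Non-compartmental analysis; F = dose-normalized oral AUC(0–t)/i.v. AUC(0–t). Mean ± SD.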

[17] = Volume of distribution in Sprague-Dawley rat at 2 mg/kg, iv; format: ADME, organism-based; set-up: dose 2 mg/kg, route intravenous; settings: in vivo; method in brief: as §3
Rattus norvegicus [18] = assay: AUC (0 to t) in Sprague-Dawley rat at 2 mg/kg, iv; format: ADME, organism-based, Plasma; set-up: dose 2 mg/kg, route intravenous; settings: in vivo; method in brief: as §3
[19] = Half life in Sprague-Dawley rat at 2 mg/kg, iv; format: ADME, organism-based; set-up: dose 2 mg/kg, route intravenous; settings: in vivo; method in brief: as §3
[20] = Clearance in Sprague-Dawley rat at 20 mg/kg, intragastric gavage; format: ADME, organism-based; set-up: dose 20 mg/kg, route intragastric; settings: in vivo, po; method in brief: as §3
Rattus norvegicus [21] = assay: Volume of distribution in Sprague-Dawley rat at 20 mg/kg, intragastric gavage; format: ADME, organism-based; set-up: dose 20 mg/kg, route intragastric; settings: in vivo, po; method in brief: as §3
Rattus norvegicus [22] = assay: AUC (0 to t) in Sprague-Dawley rat at 20 mg/kg, intragastric gavage; format: ADME, organism-based, Plasma; set-up: dose 20 mg/kg, route intragastric; settings: in vivo, po; method in brief: as §3
Rattus norvegicus [23] = assay: Half life in Sprague-Dawley rat at 20 mg/kg, intragastric gavage; format: ADME, organism-based; set-up: dose 20 mg/kg, route intragastric; settings: in vivo, po; method in brief: as §3
Rattus norvegicus [24] = assay: Bioavailability in Sprague-Dawley rat at 20 mg/kg, intragastric gavage; format: ADME, organism-based; settings: in vivo, po; method in brief: as §3
[25] = Ratio of EC50 for multidrug-resistant HIV1 with reverse transcriptase 41 L, 67N, 210W, 215Y, 184V, 103N mutation to EC50 for wild type HIV1 3B; format: functional
Method in brief: (§4)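 Fold change: EC50 against each multi-RT-resistant strain divided by EC50 against wild-type HIV-1 IIIB, both measured by p24 ELISA in MT-2 cells (4-day infection, triplicate).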

[26] = Ratio of EC50 for multidrug-resistant HIV1 with reverse transcriptase 41L, 74V, 184V, 210W, 215Y, ins SS, 98G mutation to EC50 for wild type HIV1 3B; format: functional; method in brief: as §4
[27] = Ratio of EC50 for multidrug-resistant HIV1with reverse transcriptase clone 7324-1 to EC50 for wild type HIV1 3B; format: functional; method in brief: as §4
[28] = system: Human immunodeficiency virus 1; assay: Antiviral activity against HIV1 94UG103 isolate of subtype A with X4R5 tropism in human PBMC cells assessed as inhibition of p24 antigen production after 7 days by ELISA; settings: Human immunodeficiency virus 1, PBMC, 168 h
[29] = system: Human immunodeficiency virus 1; assay: Antiviral activity against HIV1 BAL 92US657 isolate of subtype B with R5 tropism in human PBMC cells assessed as inhibition of p24 antigen production after 7 days by ELISA; settings: Human immunodeficiency virus 1, BAL, 168 h
[30] = system: Human immunodeficiency virus 1; assay: Antiviral activity against HIV1 BAL 93MW959 isolate of subtype C with R5 tropism in human PBMC cells assessed as inhibition of p24 antigen production after 7 days by ELISA; settings: Human immunodeficiency virus 1, BAL, 168 h

## Cc1cc(=O)oc2c3c(ccc12)OC(C)(C)[C@H](OC(=O)[C@@]12CC[C@](C)(C(=O)O1)C2(C)C)[C@@H]3OC(=O)[C@@]12CC[C@](C)(C(=O)O1)C2(C)C
H9
  IC50: 23.6 µM
[1]
  EC50: 1.5 nM
[2]
  selectivity ratio: 15700

## Cc1c(CC#N)c(=O)oc2c3c(ccc12)OC(C)(C)[C@H](OC(=O)[C@@]12CC[C@](C)(C(=O)O1)C2(C)C)[C@@H]3OC(=O)[C@@]12CC[C@](C)(C(=O)O1)C2(C)C
H9
  IC50: > 37 µM
[1]
  EC50: 2.4 nM
[2]
  selectivity ratio: 15400
MT2
  CC50: 40.8 µM
[3]
  EC50: 470 nM
[4]
  selectivity ratio: 86.1
MT4
  CC50: > 100 µM
[5]
  EC50: 1510 nM
[6]
  selectivity ratio: > 66
[7]
  EC50: 1810 nM
[8]
  EC50: 430 nM
[9]
  EC50: 3.93 µM
[10]
  EC50: 200 nM
[11]
  EC90: 3.06 µM
[12]
  EC50: 980 nM
  EC90: 5.23 µM
[13]
  EC50: 2180 nM
  EC90: 3.76 µM
[14]
  EC50: 3.27 µM
  EC90: 8.93 µM
[15]
  EC50: 9.92 µM
  EC90: 18.1 µM
PBMC
  CC50: > 150 µM
[16]
  clearance: 10 mL/min/kg
[17]
  Vd: 2.34 L/kg
Rattus norvegicus [18]
  AUC: 195270.08 µg/L/min
[19]
  half-life: 97 min
[20]
  CL/F: 58 mL/min/kg
Rattus norvegicus [21]
  Vd: 8.19 L/kg
Rattus norvegicus [22]
  AUC: 348067.29 µg/L/min
Rattus norvegicus [23]
  t1/2: 167 min
Rattus norvegicus [24]
  F: 17.8%
[25]
  Ratio EC50: 8.96
[26]
  Ratio EC50: 2.13
[27]
  Ratio EC50: 14.4
[28]
  EC50: 840 nM
  EC90: 1630 nM
[29]
  EC50: 5.09 µM
  EC90: 9.22 µM
[30]
  EC50: 870 nM

## Cc1ccnc2c1NC(=O)c1cccnc1N2C1CC1 [NEVIRAPINE]
[7]
  EC50: > 14800 nM
[8]
  EC50: > 14800 nM
[9]
  EC50: > 14.8 µM

## Cc1c(CO)c(=O)oc2c3c(ccc12)OC(C)(C)[C@H](OC(=O)C12CCC(C)(C(=O)O1)C2(C)C)[C@@H]3OC(=O)C12CCC(C)(C(=O)O1)C2(C)C (some centres not stated)
[2]
  selectivity ratio: 6220
